# Compounds with a hit are over-represented: about 4.8% of the library has one in this group of screens.
# NLRP3 yeast inh – blocks the NALP3 inflammasome reconstituted in yeast | Yeast reconstituted NLRP3/ASC/caspase-1, beta-gal luminescence, 24 h | inhibition, % at 10 µM | hit rate 0.39% among 330,000;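 active = inhibition of 50% or more; inactive = inhibition below 50%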;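 note: plate controls were induced DMSO wells for no effect and uninduced yeast grown without galactose for full effect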
# ALR H2O2 inh – human ALR oxidase inhibition via reduced H2O2; AID 485317; hit rate 3.8% among 290,000; purified ALR, DTT oxidation, H2O2 HRP-luminol luminescence; inhibition, % (test concentration not listed);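 active = mean replicate inhibition above about 79%, with every replicate also reaching it, limit read from the data; inconclusive = only one of the two criteria met; inactive = mean below limit and not every replicate reaching it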
# Target sequence (P55789 whole entry, looked up): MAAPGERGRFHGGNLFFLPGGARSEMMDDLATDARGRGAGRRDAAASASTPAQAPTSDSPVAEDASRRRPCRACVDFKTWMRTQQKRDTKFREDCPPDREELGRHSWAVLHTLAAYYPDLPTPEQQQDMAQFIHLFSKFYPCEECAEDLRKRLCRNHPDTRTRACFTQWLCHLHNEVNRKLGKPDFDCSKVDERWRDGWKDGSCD
# UCH37 inh – blocks the human deubiquitinase UCH37 | hit rate 0.33% among 330,000 | inhibition, % (concentration not given with the values) | purified proteasome/UCH37, Ub-AMC cleavage fluorescence | AID 588478 | Q9Y5K5;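 active = mean inhibition over replicate wells above about 20%, limit read from the data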;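 note: 0% = compound-free wells with enzyme and 100% = wells lacking proteasome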
# Target sequence (Q9Y5K5 whole entry, looked up): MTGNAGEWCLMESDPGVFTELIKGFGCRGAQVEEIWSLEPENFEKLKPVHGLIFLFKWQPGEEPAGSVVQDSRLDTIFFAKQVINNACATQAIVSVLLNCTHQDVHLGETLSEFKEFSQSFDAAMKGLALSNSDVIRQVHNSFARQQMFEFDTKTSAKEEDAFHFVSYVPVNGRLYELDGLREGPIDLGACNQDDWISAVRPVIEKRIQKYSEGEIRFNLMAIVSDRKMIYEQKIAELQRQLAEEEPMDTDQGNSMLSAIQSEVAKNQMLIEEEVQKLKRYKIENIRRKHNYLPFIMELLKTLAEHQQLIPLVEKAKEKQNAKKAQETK
#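 Test system – human UCH37 enzyme supplied as purified proteasome complex · Incubation – 30 min preincubation with enzyme, 25 min cleavage at room temperature · Detection – AMC fluorescence from Ub-AMC cleavage, excitation 355 nm, emission 460 nm · Benchmarks – no-proteasome wells (full inhibition) and compound-free wells (no inhibition)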
# Calb FLC – C. albicans growth modulation with fluconazole; C. albicans CaCi-2 + fluconazole, Alamar Blue growth, 48 h; growth inhibition, % (concentration not given with the values); hit rate 0.57% among 300,000; AID 1979;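 active = growth inhibition above about 58% in most replicates, limit read from the data, passing the limit was not always enough; inconclusive = exactly half the replicates above a set limit; inactive = most replicates below a set limit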;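 note: all wells also contain fluconazole at 8 µg/ml as a sub-toxic cotreatment; 0% = median of DMSO wells and 100% = median of geldanamycin control wells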
# ATG4B inh – ATG4B (human) cysteine protease inhibition. Q9Y4P1. hit rate 0.51% among 340,000. AID 504462. inhibition, % at 8.33 µM. ATG4B cleavage of LC3-PLA2, NBD-HPC fluorescence, 1 h; in the data active = inhibition above about 40%
# NALP1 yeast inh – blocks the NALP1 inflammasome reconstituted in yeast; hit rate 0.61% among 280,000; S. cerevisiae NALP1/ASC/caspase-1 growth, X-gal OD620, 72 h; inhibition, % at 10 µM; AID 2071; in the data active = inhibition mostly above about 24%, no sharp cut-off; inactive = mostly below about 32%
# Numbers without * were called inactive; ? = inconclusive; nt = no result given.
SMILES,NLRP3 yeast inh,ALR H2O2 inh,UCH37 inh,Calb FLC,ATG4B inh,NALP1 yeast inh
Cc1ccc(NN=C(C#N)C(N)=S)cc1C,nt,nt,7,nt,nt,nt
Cc1c(OCC(=O)NCc2ccccn2)ccc2c(-c3ccccc3)cc(=O)oc12,19,nt,-1,1,-11,2
Cc1nn(-c2ccccc2)c(C)c1-c1cc(C(=O)N/N=C/c2ccc(O)cc2)[nH]n1,17,97*,nt,-4,-2,9
CCC1CCCCN1S(=O)(=O)c1ccc(C(=O)Nc2nnc(-c3cccs3)o2)cc1 (stereo not given),5,98*,2,nt,-5,19
COc1ccc(NC(=O)CSc2nnc(C3CCCCC3)n2-c2ccccc2)cc1,9,-4,4,7,-20,-9
COc1ccc2sc3ccccc3c(=O)c2c1,24,-4,-32,1,-2,17
O=C(NN=Cc1cc([N+](=O)[O-])ccc1O)c1ccc(COc2ccc3c(c2)CCC3)o1,nt,nt,4,nt,nt,nt
O=S(=O)(N=C(c1ccc(Cl)cc1)N1CCOCC1)c1ccc(Cl)cc1,nt,nt,4,nt,nt,nt
C=CCOc1ccc(/C=C2\SC(=S)N(NS(=O)(=O)c3ccc(C)cc3)C2=O)cc1,24,-6,6,88*,33,-17
NC(=O)c1oc2ccccc2c1NC(=O)CN1CCCCC1,-8,31,1,21,-4,-2
CC(C)=C1C(=O)NN(c2ccc(F)c(Cl)c2)C1=O,6,94*,1,101*,17,11
CC(C)C1=CC(=Nc2ccc(S(N)(=O)=O)cc2)C=C(C(C)C)C1=O,9,99*,-2,0,-4,11
O=c1c2c(O)cc(O)cc2oc2c(O)ccc(O[C@H]3O[C@@H](CO)[C@H](O)[C@@H](O)[C@@H]3O)c12,4,20,3,nt,-2,nt
CC(=NNC(=O)COc1ccccc1-c1ccccc1)c1ccc(O)cc1O,nt,nt,-2,nt,nt,nt
Cc1ccc(/C=C2\C(=N)N3N=C(CC(=O)N4CCCCC4)SC3=NC2=O)cc1,-5,11,3,-7,20,0
O=C(CN1CCN(c2ccccc2)CC1)Nc1ccncc1,-2,99*,0,-4,-1,-18
C=CCOc1ccc(C=NNC(=O)C(C)Sc2ccccn2)cc1OC (stereo not given),nt,nt,7,nt,nt,nt
COC(=O)NN=C(C)c1ccc2ccccc2c1OC(F)F,nt,nt,4,nt,nt,nt
N#CCCN(Cc1ccccc1)C(=S)NC(=O)c1ccccc1,12,98*,4,-4,14,25
CCC(=NNc1cccc(C)c1)c1cnnc(SC)n1,nt,nt,3,nt,nt,nt
Oc1cc2ccccc2cc1-c1n[nH]c(=S)n1Cc1ccco1,28,nt,-15,50,-10,-11
CC(C)c1c(O)nc(SCC(=O)N2CCCCC2)[nH]c1=O,8,53,5,-2,5,8
COc1ccc(-n2cccc2/C=C/[N+](=O)[O-])cc1,7,nt,0,-8,11,114*
O=C(O)CC1S/C(=N/N=C/c2ccc(-c3ccccc3[N+](=O)[O-])o2)NC1=O (stereo not given),-5,98*,nt,0,2,3
COCCNC(=S)N(c1ccccc1)C(C)C,-2,50,4,-1,-10,40*
SMILES,NLRP3 yeast inh,ALR H2O2 inh,UCH37 inh,Calb FLC,ATG4B inh,NALP1 yeast inh
O=C(O)CCC(=O)Nc1ccc(C(=O)OCC(=O)c2ccc(Cl)cc2Cl)cc1,7,96*,1,35,27,6
COc1ccc(NC2CCCN(C(=O)c3ccc4nccnc4c3)C2)cc1OC (stereo not given),18,96*,3,-2,8,-14
Cc1cc(N2C(=O)C(O)=C(C(=O)c3ccco3)C2c2cccc(Oc3ccccc3)c2)no1 (stereo not given),-9,94*,nt,52,-10,16
O=C(CSc1nnc(-c2cccnc2)o1)Nc1nccs1,12,99*,3,nt,-1,nt
CCNc1nc(NCC)n2c(SCC(=O)Nc3ccc(Br)cc3F)nnc2n1,16,98*,1,7,4,nt
CC(=O)c1ccc(NC(=O)c2ccc3nc(C)sc3c2)cc1,11,-3,5,11,-1,12
O=S(=O)(c1ccc2ccccc2c1)N1CCOCC1,22,nt,3,-1,-4,20
CC(=NOC(=O)Nc1ccccc1)c1cnn(-c2cc(C(F)(F)F)cc(C)n2)c1C,nt,nt,5,nt,nt,nt
Clc1nc(Nc2ccccc2)nc(Nc2ccccc2)n1,29,11,5,1,-1,25
COC(=O)NNC(=O)COc1ccc(Br)c(C)c1,3,5,0,8,3,4
CCn1ncc(/C=N\NC(=O)COc2ccccc2)c1C,-7,96*,nt,-1,-7,32
COc1ccccc1-c1nnc2n1N=C(c1ccc(O)c(O)c1)CS2,12,99*,9,?,3,-5
CCOC(=O)c1ccc(Oc2nc(NC(C)(C)C)nc(N(C)C)n2)cc1,14,-5,0,91*,12,7
O=C(NC1CCCC1)c1ccc(COCC(F)(F)F)o1,18,-8,1,?,2,1
COc1ccc(N2CCN(c3ncccc3C#N)CC2)cc1,11,97*,0,13,9,22
COC(=O)C1CCN(C(=O)CN2C(=O)NC(CCc3ccccc3)C2=O)CC1 (stereo not given),11,99*,-2,0,-4,5
COc1cc(C=NNc2nc(=O)[nH]nc2C)ccc1O,nt,nt,15,nt,nt,nt
CCOC(=O)C1CCCCN1Cc1ccc(F)cc1 (stereo not given),3,1,1,8,7,43*
COc1ccccc1NS(=O)(=O)c1ccc(NN=Cc2c(C)nn(-c3ccccc3)c2N2CCCC2)c([N+](=O)[O-])c1,nt,nt,11,nt,nt,nt
COc1ccc(C2=NN(c3nc(-c4ccc(CNC(C)=O)cc4)cs3)C(c3ccco3)C2)cc1 (stereo not given),17,99*,-49,11,-1,25
O=C(NCC(c1ccco1)N1CCc2ccccc21)c1ccccc1Br (stereo not given),15,45,1,-1,2,nt
O=C(CCCc1c[nH]c2ccccc12)NCc1cccs1,12,90*,1,-7,0,-4
COP(=O)(OC)C(Nc1ccc(C)cc1)c1ccc([N+](=O)[O-])cc1 (stereo not given),8,83*,0,-2,-6,17
Cc1ccc2nc(Cl)c(/C=C/C(=O)c3ccco3)cc2c1,18,97*,6,10,5,-2
O=C(NN=CC1CC=CCC1)c1cc2ccccc2cc1O (stereo not given),nt,nt,-1,nt,nt,nt
CCN(CC)CCn1c(NCc2ccccn2)nc2ccccc21,5,5,2,-3,1,42*
